# Laboratory results as given in PubChem BioAssay.
# Calls of active or inactive are those of the source.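 Rule for the calls, unless noted: active = current rise at least 3 SD above the untreated control mean in each of two repeat wells; inactive = the rest.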
# Target: Potassium voltage-gated channel subfamily KQT member 2 (Rattus norvegicus) (UniProt O88943)
# Experiment: KCNQ2 thallium flux enhancement – KCNQ2-CHO-K1 cells, selectivity assay for KCNQ1 potentiator project (AID 493009;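 active = mean duplicate potentiation above the buffer control mean plus 5 SD of buffer wells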;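 note: assay conditions were tuned for KCNQ1 rather than KCNQ2 modulators; signal is max minus min fluorescence divided by baseline after thallium stimulus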)
# Conditions: FluxOR thallium flux fluorescence, at 10 µM; hits give high values, scaled: buffer 0, activator control 100
# Potassium voltage-gated channel subfamily KQT member 2 (Rattus norvegicus), sequence (O88943 whole entry, looked up): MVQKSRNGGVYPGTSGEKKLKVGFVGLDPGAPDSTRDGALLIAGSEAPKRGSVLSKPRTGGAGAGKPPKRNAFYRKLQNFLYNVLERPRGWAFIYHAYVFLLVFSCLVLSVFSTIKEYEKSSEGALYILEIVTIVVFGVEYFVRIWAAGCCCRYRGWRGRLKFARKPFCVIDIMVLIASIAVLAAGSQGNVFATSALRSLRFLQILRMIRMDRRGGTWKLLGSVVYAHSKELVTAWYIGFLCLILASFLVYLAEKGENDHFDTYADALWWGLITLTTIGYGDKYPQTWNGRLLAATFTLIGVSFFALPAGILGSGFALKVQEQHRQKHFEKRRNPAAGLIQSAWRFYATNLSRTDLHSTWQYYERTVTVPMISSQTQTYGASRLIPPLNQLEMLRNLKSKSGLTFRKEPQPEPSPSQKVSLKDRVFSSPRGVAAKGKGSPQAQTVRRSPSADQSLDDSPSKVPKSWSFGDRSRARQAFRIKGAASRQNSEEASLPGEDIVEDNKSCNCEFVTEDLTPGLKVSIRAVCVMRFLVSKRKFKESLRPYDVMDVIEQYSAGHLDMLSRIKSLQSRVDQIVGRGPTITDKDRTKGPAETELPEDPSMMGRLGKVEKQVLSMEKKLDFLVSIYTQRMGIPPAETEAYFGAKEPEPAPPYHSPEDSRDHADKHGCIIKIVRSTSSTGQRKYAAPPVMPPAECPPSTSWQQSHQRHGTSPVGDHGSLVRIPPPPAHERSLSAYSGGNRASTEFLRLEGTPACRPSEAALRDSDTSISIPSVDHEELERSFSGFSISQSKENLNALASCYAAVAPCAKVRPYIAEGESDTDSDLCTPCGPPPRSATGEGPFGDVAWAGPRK
Structure (SMILES),outcome,potentiation
N#C/C(=C/c1cn(-c2ccccc2)nc1-c1cccc(S(=O)(=O)N2CCOCC2)c1)C(=O)NCc1ccco1,inactive,
CCOc1ccc(N2CC(C(=O)Nc3cc(Cl)ccc3-n3cncn3)CC2=O)cc1 (centres undefined),inactive,
O=C(CCC(=O)N1CCOc2ccc(Cl)cc21)NCCN1CCOCC1,inactive,
CCCCCn1c(=O)c2ccccc2n2c(=S)[nH]nc12,,158% (active)
CCC(C)NC(=O)c1cc(Cl)c(NC(=O)C2=C(C)OCCS2)cc1OC (centres undefined),inactive,
O=C(CSc1ccc2ccccc2n1)Nc1ccc(N2CCOCC2)cc1,inactive,
COc1ccc(OC)c(S(=O)(=O)CC(O)CS(=O)(=O)c2ccccc2)c1 (centres undefined),inactive,
OC(c1ccccc1)c1cccnc1 (centres undefined),,155% (active)
CC(Oc1ccc(Cl)cc1Cl)C(=O)NC(=S)N1CCc2ccccc21 (centres undefined),,172% (active)
O=C(N/N=C/c1c[nH]c2ccccc12)C1COc2ccccc2O1 (centres undefined),inactive,
Cn1c(=O)c2nc3ccccc3nc2n(C)c1=O,,184% (active)
CC(Oc1ccc(Br)cc1)C(=O)N1CCC(C(N)=O)CC1 (centres undefined),inactive,
CCN(CC)CC(=O)Nc1ccc2c(c1)Nc1ccccc1CC2,,217% (active)
Cc1ccc(C2c3c(-c4ccccc4O)n[nH]c3C(=O)N2Cc2ccncc2)cc1 (centres undefined),inactive,

# Target: Potassium voltage-gated channel subfamily KQT member 1 (Homo sapiens) (UniProt P51787)
# Sequence (P51787 whole entry, looked up): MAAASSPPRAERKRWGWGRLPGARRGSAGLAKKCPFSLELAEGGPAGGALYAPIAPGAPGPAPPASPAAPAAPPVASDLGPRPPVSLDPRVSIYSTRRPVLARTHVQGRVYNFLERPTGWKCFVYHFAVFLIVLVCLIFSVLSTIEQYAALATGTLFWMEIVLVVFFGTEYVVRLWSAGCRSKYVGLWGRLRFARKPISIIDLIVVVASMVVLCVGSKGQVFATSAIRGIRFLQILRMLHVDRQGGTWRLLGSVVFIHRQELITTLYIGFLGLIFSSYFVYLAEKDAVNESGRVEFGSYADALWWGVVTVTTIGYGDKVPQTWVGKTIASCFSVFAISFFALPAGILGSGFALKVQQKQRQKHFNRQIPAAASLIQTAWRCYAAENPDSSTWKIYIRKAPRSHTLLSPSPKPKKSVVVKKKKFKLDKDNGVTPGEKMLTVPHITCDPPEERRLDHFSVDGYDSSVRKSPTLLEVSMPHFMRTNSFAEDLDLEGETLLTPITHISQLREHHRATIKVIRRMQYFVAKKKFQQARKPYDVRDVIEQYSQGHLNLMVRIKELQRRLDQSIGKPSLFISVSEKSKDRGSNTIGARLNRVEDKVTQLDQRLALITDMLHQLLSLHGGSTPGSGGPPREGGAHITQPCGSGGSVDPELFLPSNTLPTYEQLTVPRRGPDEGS
# Experiment: KCNQ1 activators by electrophysiology – IonWorks patch clamp, KCNQ1-CHO cells, orthogonal assay for KCNQ1 potentiator project, confirmation (AID 493184)
# Conditions: automated patch clamp current, at 10 µM; hits give high values
# In short: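 Material: KCNQ1-expressing CHO cells; doses: 10 µM final, single point; probe or stimulus: voltage step from -90 mV holding to +40 mV, 2,000 ms; signal: automated voltage clamp, amphotericin B perforated patch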
row,Structure (SMILES),outcome
1,CSc1ccccc1C(=O)NC1CCCc2ccccc21 (centres undefined),inactive
2,CCOc1cc(CNCCCN2CCOCC2)ccc1OCC(=O)NC(C)(C)C,inactive
3,C=CCN1C(=O)C(CC(=O)NCC)SC1=Nc1ccc(S(N)(=O)=O)cc1 (centres undefined),inactive
4,OCCN1CCN(c2ncnc3c2sc2nc(N4CCOCC4)c4c(c23)CCC4)CC1,inactive
5,CC12CCC(C/C1=N\N=C1\NC(=O)/C(=C\c3ccc(Cl)cc3)S1)C2(C)C (centres undefined),inactive
6,Cc1sc(NC(=O)CS(=O)(=O)c2ccccc2)c(C#N)c1C,inactive
7,Cc1nn2c(NCc3ccccn3)cc(C(C)C)nc2c1-c1ccccc1,inactive
8,C=CCn1c(SCN2C(=O)c3ccccc3C2=O)nc2ccc(Cl)cc2c1=O,inactive
9,COc1ccc(NC(=S)N2CCC(C(O)(c3ccccc3)c3ccccc3)CC2)cc1,inactive
10,Cc1ccc(C)c(NC(=S)NNC(=O)c2cc3c(s2)CCC(C)C3)c1 (centres undefined),inactive
11,CC1(C)N=C(N)NC(Nc2cccc(Br)c2)=N1,inactive
12,O=C(c1ccccn1)c1ncc(C(F)(F)F)cc1Cl,inactive
13,COc1cccc(C(=O)NNC(=O)C(=O)Nc2ccc(C)c(Cl)c2)c1,inactive
14,Cc1cc(Br)ccc1OCC(=O)NNC(=O)c1cnccn1,inactive
15,Cc1cc(/C=N/NC(=O)CC#N)c(C)n1-c1ccc([N+](=O)[O-])cc1,inactive
16,Cc1noc(C)c1CSc1ncnc2sc3c(c12)CCCCC3,inactive
17,O=C(/C=C/c1ccco1)NC(=S)Nc1ccccc1O,inactive
18,C=CCn1c(O)c(N=NC(=S)Nc2cccc(C)c2)c2ccccc21,inactive
19,CC(Sc1n[nH]c(N)n1)C(=O)NC1CCCCC1C (centres undefined),inactive
20,Cc1snnc1C(=O)NC(=S)Nc1ccccc1,inactive

row,Structure (SMILES),outcome
1,O=C(NC(=S)NCc1ccccc1)c1cccs1,inactive
2,Cc1cc(C)c2ccc(C)[n+]([O-])c2c1O,inactive
3,COC(=O)c1c(NC(=O)c2ccccc2)sc(C(=O)c2ccccc2)c1C,inactive
4,Cc1cccc(S(=O)(=O)Nc2cccc3c2C(=O)c2ccccc2-3)c1,inactive
5,COc1cc(Br)cc(C=Nc2cccc(C(F)(F)F)c2)c1O,inactive
6,COc1ccc(OCC(=O)Nc2cccc(C(C)=O)c2)cc1,inactive
7,N#C/C(=C/c1cn(-c2ccccc2)nc1-c1cccc(S(=O)(=O)N2CCOCC2)c1)C(=O)NCc1ccco1,inactive
8,CCOc1ccc(N2CC(C(=O)Nc3cc(Cl)ccc3-n3cncn3)CC2=O)cc1 (centres undefined),inactive
9,O=C(CCC(=O)N1CCOc2ccc(Cl)cc21)NCCN1CCOCC1,inactive
10,CCCCCn1c(=O)c2ccccc2n2c(=S)[nH]nc12,inactive
11,CCC(C)NC(=O)c1cc(Cl)c(NC(=O)C2=C(C)OCCS2)cc1OC (centres undefined),inactive
12,O=C(CSc1ccc2ccccc2n1)Nc1ccc(N2CCOCC2)cc1,inactive
13,COc1ccc(OC)c(S(=O)(=O)CC(O)CS(=O)(=O)c2ccccc2)c1 (centres undefined),inactive
14,OC(c1ccccc1)c1cccnc1 (centres undefined),inactive
15,CC(Oc1ccc(Cl)cc1Cl)C(=O)NC(=S)N1CCc2ccccc21 (centres undefined),inactive
16,O=C(N/N=C/c1c[nH]c2ccccc12)C1COc2ccccc2O1 (centres undefined),inactive
17,Cn1c(=O)c2nc3ccccc3nc2n(C)c1=O,inactive
18,CC(Oc1ccc(Br)cc1)C(=O)N1CCC(C(N)=O)CC1 (centres undefined),inactive
19,CCN(CC)CC(=O)Nc1ccc2c(c1)Nc1ccccc1CC2,inactive
20,Cc1ccc(C2c3c(-c4ccccc4O)n[nH]c3C(=O)N2Cc2ccncc2)cc1 (centres undefined),inactive
